In ChEMBL document CHEMBL1255300, “Pharmacodynamics of the antibacterial effect and emergence of resistance to tomopenem, formerly RO4908463/CS-023, in an in vitro pharmacokinetic model of Staphylococcus aureus infection” (Antimicrob Agents Chemother, 2008):
Converted amounts (≈) assume the structure as drawn. The source made the active and inactive calls. No cut-off for these calls is given here.

Experiments:
[1] = test system: Staphylococcus aureus; test: AUBKC (0 to 24 hrs) in methicillin-resistant Staphylococcus aureus 33922 infected in in vitro pharmacokinetic model at 750 mg, iv every 8 hrs using 10^8 CFU/ml inoculum; format: functional
Procedure, shortened: (§1)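 Single-compartment dilutional in vitro PK model at 37°C in 10% Mueller-Hinton broth, stirred, flow 132 ml/h. […] Inoculum 10^6 CFU/ml added 45 min before dosing, or 10^8 CFU/ml run overnight. Viable counts with β-lactamase neutralisation. AUBKC by log-linear trapezoidal rule, at least triplicate.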

[2] = test system: Staphylococcus aureus; test: AUBKC (0 to 24 hrs) in methicillin-sensitive Staphylococcus aureus 5956 infected in in vitro pharmacokinetic model at 750 mg, iv every 8 hrs using 10^6 CFU/ml inoculum; format: functional
[3] = test system: Staphylococcus aureus; test: Antibacterial activity against methicillin-resistant Staphylococcus aureus 33921 by broth dilution method; format: functional
Procedure, shortened: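 MIC by CLSI broth dilution, or by broth dilution in 10% Mueller-Hinton broth at nondoubling dilutions.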

[4] = test system: Staphylococcus aureus; test: T>MIC for 3-log drop in count in methicillin-resistant Staphylococcus aureus 33815 in in vitro pharmacokinetic model after 24 hrs using 10^8 CFU/ml inoculum; format: functional
[5] = test system: Staphylococcus aureus; test: T>MIC for 2-log drop in count in methicillin-resistant Staphylococcus aureus 33820 in in vitro pharmacokinetic model after 24 hrs using 10^6 CFU/ml inoculum; format: functional
[6] = test system: Staphylococcus aureus; test: Antibacterial activity against methicillin-resistant Staphylococcus aureus 33922 infected in in vitro pharmacokinetic model assessed as reduction in viable count at 1500 mg, iv every 8 hrs measured after 48 hrs using 10^6 CFU/ml inoculum; format: functional
[7] = test system: Staphylococcus aureus; test: Antibacterial activity against methicillin-resistant Staphylococcus aureus 33829 infected in in vitro pharmacokinetic model assessed as reduction in viable count at 1500 mg, iv every 8 hrs measured after 24 hrs using 10^6 CFU/ml inoculum; format: functional
Procedure, shortened: (§2)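 Single-compartment dilutional in vitro PK model, 10% Mueller-Hinton broth, 37°C, stirred, dilution 132 ml/h. […] Inoculum 10^6 CFU/ml (added 45 min pre-dose) or 10^8 CFU/ml (run overnight). Viable counts by spiral plating, beta-lactamase neutralization, detection limit 10^2 CFU/ml. At least triplicate.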

[8] = test system: Staphylococcus aureus; test: Antibacterial activity against methicillin-resistant Staphylococcus aureus 33815 infected in in vitro pharmacokinetic model assessed as reduction in viable count at 750 mg, iv every 8 hrs measured after 12 hrs using 10^8 CFU/ml inoculum; format: functional
Procedure, shortened: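 PK model at 37°C in 10% MHB. […] A 0.5 McFarland suspension (1 ml) was added and the model run overnight to reach 10^8 CFU/ml before dosing. Counts were spiral-plated on nutrient agar with β-lactamase. Change in log CFU/ml was measured from time 0; at least triplicate.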

[9] = test system: Staphylococcus aureus; test: T>MIC for 1-log drop in count in methicillin-resistant Staphylococcus aureus 33827 in in vitro pharmacokinetic model after 24 hrs using 10^8 CFU/ml inoculum; format: functional
[10] = test system: Staphylococcus aureus; test: Antibacterial activity against methicillin-resistant Staphylococcus aureus 33921 infected in in vitro pharmacokinetic model assessed as reduction in viable count at 750 mg, iv every 8 hrs measured after 36 hrs using 10^6 CFU/ml inoculum; format: functional
[11] = test system: Staphylococcus aureus; test: Antibacterial activity against methicillin-resistant Staphylococcus aureus 33820 infected in in vitro pharmacokinetic model assessed as reduction in viable count at 750 mg, iv every 8 hrs measured after 12 hrs using 10^6 CFU/ml inoculum; format: functional
Procedure, shortened: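 Single-compartment dilutional in vitro PK model, 37°C, stirred, in 10% Mueller-Hinton broth. […] Inoculum 10^6 CFU/ml from a 24-h plate culture was added 45 min before dosing. Viable counts by spiral plating on nutrient agar with β-lactamase neutralization. Log change was taken from time 0; detection limit 10^2 CFU/ml; at least triplicate.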

[12] = test system: Staphylococcus aureus; test: Antibacterial activity against methicillin-resistant Staphylococcus aureus 33827 infected in in vitro pharmacokinetic model assessed as reduction in viable count at 750 mg, iv every 8 hrs measured after 24 hrs using 10^6 CFU/ml inoculum; format: functional; procedure, shortened: as §2
[13] = test system: Staphylococcus aureus; test: AUBKC (0 to 48 hrs) in methicillin-resistant Staphylococcus aureus 33827 infected in in vitro pharmacokinetic model at 1500 mg, iv every 8 hrs using 10^6 CFU/ml inoculum; format: functional; procedure, shortened: as §1
[14] = test system: Staphylococcus aureus; test: Antibacterial activity against methicillin-resistant Staphylococcus aureus 33827 infected in in vitro pharmacokinetic model assessed as reduction in viable count at 1500 mg, iv every 8 hrs measured after 24 hrs using 10^8 CFU/ml inoculum; format: functional; procedure, shortened: as §2
[15] = test system: Staphylococcus aureus; test: Antibacterial activity against methicillin-resistant Staphylococcus aureus 33922 infected in in vitro pharmacokinetic model assessed as reduction in viable count at 1500 mg, iv every 8 hrs measured after 24 hrs using 10^6 CFU/ml inoculum; format: functional
[16] = test system: Staphylococcus aureus; test: Antibacterial activity against methicillin-resistant Staphylococcus aureus 33820 in in vitro pharmacokinetic model assessed as viable count at 2 times of MIC; format: functional
Procedure, shortened: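 Population analysis before drug exposure (time 0). Model samples were plated on nutrient agar without drug and with tomopenem at 2×, 4× and 6× MIC (10% MHB MIC), and growth was recorded as log CFU/ml. Detection limit 2 log10.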

[17] = test system: Staphylococcus aureus; test: Antibacterial activity against methicillin-resistant Staphylococcus aureus 33922 infected in in vitro pharmacokinetic model assessed as reduction in viable count at 1500 mg, iv every 8 hrs measured after 12 hrs using 10^6 CFU/ml inoculum; format: functional
[18] = test system: Staphylococcus aureus; test: T>MIC for 4-log drop in count in methicillin-resistant Staphylococcus aureus 33815 in in vitro pharmacokinetic model after 24 hrs using 10^8 CFU/ml inoculum; format: functional
[19] = test system: Staphylococcus aureus; test: Antibacterial activity against methicillin-resistant Staphylococcus aureus; format: functional
[20] = test system: Staphylococcus aureus; test: T>MIC for 2-log drop in count in methicillin-resistant Staphylococcus aureus 33815 in in vitro pharmacokinetic model after 24 hrs using 10^6 CFU/ml inoculum; format: functional
[21] = test system: Staphylococcus aureus; test: Antibacterial activity against methicillin-resistant Staphylococcus aureus 33922 infected in in vitro pharmacokinetic model assessed as reduction in viable count at 1500 mg, iv every 8 hrs measured after 36 hrs using 10^6 CFU/ml inoculum; format: functional
[22] = test system: Staphylococcus aureus; test: Antibacterial activity against methicillin-resistant Staphylococcus aureus 33827 assessed as viable count at 2 times of MIC after 24 hrs using 10^6 CFU/ml inoculum; format: functional, organism-based
[23] = test system: Staphylococcus aureus; test: Antibacterial activity against methicillin-resistant Staphylococcus aureus 33827 infected in in vitro pharmacokinetic model assessed as reduction in viable count at 1500 mg, iv every 8 hrs measured after 12 hrs using 10^8 CFU/ml inoculum; format: functional; procedure, shortened: as §2
[24] = test system: Staphylococcus aureus; test: Antibacterial activity against methicillin-resistant Staphylococcus aureus 33921 infected in in vitro pharmacokinetic model assessed as reduction in viable count at 1500 mg, iv every 8 hrs measured after 24 hrs using 10^6 CFU/ml inoculum; format: functional; procedure, shortened: as §2
[25] = test system: Staphylococcus aureus; test: T>MIC for 3-log drop in count in methicillin-sensitive Staphylococcus aureus 5956 in in vitro pharmacokinetic model after 24 hrs using 10^8 CFU/ml inoculum; format: functional
Procedure, shortened: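 Dose-ranging: 7–13 simulated regimens per strain giving T>MIC of 0–100% (MIC from 10% MHB), at 106 or 10^8 CFU/ml as stated.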

Structure (SMILES): C[C@@H](O)[C@H]1C(=O)N2C(C(=O)O)=C(S[C@H]3C[C@@H](C(=O)N4CC[C@H](NC(=O)CNC(=N)N)C4)N(C)C3)[C@H](C)[C@H]12 [TOMOPENEM]
- AUBC [1]: 71.5 log10CFU/ml.hr
- AUBC [2]: 27.6 log10CFU/ml.hr
- MIC [3]: 0.5 µg/mL (≈ 0.93 µM)
- fT>MIC [4]: 3.3%
- fT>MIC [5]: 14.5%
- log10CFU/ml [6]: 4.2
- log10CFU/ml [7]: 4.2
- log10CFU/ml [8]: 1.7
- fT>MIC [9]: 19.5%
- log10CFU/ml [10]: 3.9
- log10CFU/ml [11]: 3.9
- log10CFU/ml [12]: 3.6
- AUBC [13]: 35.5 log10CFU/ml.hr
- log10CFU/ml [14]: 5.8
- log10CFU/ml [15]: 4.2
- log10CFU/ml [16]: 2.3
- log10CFU/ml [17]: 4.2
- fT>MIC [18]: 6.5%
- MIC50 [19]: 2 µg/mL (≈ 3.72 µM)
- MIC90 [19]: 4 µg/mL (≈ 7.44 µM)
- fT>MIC [20]: 12.5%
- log10CFU/ml [21]: 4.2
- Activity [22]: inactive
- log10CFU/ml [23]: 3.4
- log10CFU/ml [24]: 4.2
- fT>MIC [25]: 12.8%
